The record followed here is ChEMBL document CHEMBL4028907, “Semisynthesis and Biological Evaluation of Xanthone Amphiphilics as Selective, Highly Potent Antifungal Agents to Combat Fungal Resistance” (J Med Chem, 2017).

Values after ≈ are worked out from the molar mass of the structure shown. Active and inactive are the calls of the source. The calls are words filed in the database; no cut-off is given here.

The subject of experiment [1] is Candida albicans. Put plainly: Antifungal activity against Candida albicans ATCC24433 after 24 hrs by two fold serial dilution method. It counts as functional. To be noted: ATCC24433, 24 h. An outline of the steps: (§1)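 Candida grown on Sabouraud dextrose agar at 35 °C for 24 h, adjusted to ~5×10^3 CFU/mL. Two-fold dilutions from 100 to 0.78 μg/mL in Sabouraud dextrose broth, incubated at 35 °C for 24 h. MIC is the lowest concentration inhibiting growth by eye and by OD600. CLSI-based with minor modifications.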

Experiment [2] concerns Fusarium solani. Put plainly: Antifungal activity against Fusarium solani MYA3636 after 48 hrs by two fold serial dilution method. It counts as functional. Conditions: MYA3636, 48 h. An outline of the steps:
(§2)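 Moulds grown on potato dextrose agar, 30 °C, 4 days; inoculum adjusted to about 5×10^3 CFU/mL. Two-fold serial dilutions in RPMI-1640 broth, 100 to 0.78 μg/mL final, mixed with equal volume of cell suspension; incubated 30 °C, 48 h. MIC = lowest concentration inhibiting growth, judged visually and by OD530.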

Experiment [3] is described as follows: Selectivity index, ratio of HC50 for New Zealand white rabbit RBC to MIC for Candida albicans ATCC 10231.
Experiment [4] concerns Aspergillus fumigatus. Description: Antifungal activity against Aspergillus fumigatus TCC 90906 after 48 hrs by two fold serial dilution method. In kind it is functional. Conditions: TCC 90906, 48 h. An outline of the steps:
as §2

The subject of experiment [5] is Aspergillus flavus. Put plainly: Antifungal activity against Aspergillus flavus TCC MYA3631 after 48 hrs by two fold serial dilution method. It counts as functional. Conditions: TCC MYA3631, 48 h. An outline of the steps: as §2
For experiment [6], the system named is Aspergillus fumigatus. Put plainly: Antifungal activity against Aspergillus fumigatus TCC MYA3626 after 48 hrs by two fold serial dilution method. It counts as functional. Conditions: TCC MYA3626, 48 h. An outline of the steps:
as §2

Experiment [7] deals with Candida albicans. Description: Antifungal activity against Candida albicans ATCC 10231 after 24 hrs by two fold serial dilution method. It counts as functional. Conditions: ATCC 10231, 24 h. An outline of the steps:
as §1

Experiment [8] concerns Candida albicans. Description: Antifungal activity against Candida albicans DF1976R after 24 hrs by two fold serial dilution method. It counts as functional. An outline of the steps: as §1
Experiment [9] deals with Candida albicans. Description: Antifungal activity against Candida albicans ATCC11651 after 24 hrs by two fold serial dilution method. In kind it is functional. To be noted: ATCC11651, 24 h. An outline of the steps: as §1
Experiment [10] relates to Fusarium solani. Put plainly: Antifungal activity against Fusarium solani 52628 after 48 hrs by two fold serial dilution method. Conditions: Fusarium solani, 52628, 48 h. It counts as functional. An outline of the steps:
as §2

The subject of the next experiment is Aspergillus brasiliensis. Description: Antifungal activity against Aspergillus brasiliensis TCC16404 after 48 hrs by two fold serial dilution method. In kind it is functional. To be noted: TCC16404, 48 h. An outline of the steps:
as §2

The subject of experiment [11] is Fusarium solani. Put plainly: Antifungal activity against Fusarium solani 62877 after 48 hrs by two fold serial dilution method. It counts as functional. To be noted: Fusarium solani, 62877, 48 h. An outline of the steps: as §2
Experiment [12] relates to Aspergillus flavus. Description: Antifungal activity against Aspergillus flavus TCC 204304 after 48 hrs by two fold serial dilution method. To be noted: TCC 204304, 48 h. In kind it is functional. An outline of the steps:
as §2

Experiment [13] relates to Fusarium solani. Put plainly: Antifungal activity against Fusarium solani 46492 after 48 hrs by two fold serial dilution method. It counts as functional. To be noted: Fusarium solani, 46492, 48 h. An outline of the steps: as §2
Experiment [14] deals with Candida albicans. Description: Fungicidal activity against drug resistant Candida albicans DF2672R at 8 times MIC after 24 hrs by time kill assay relative to control. It counts as functional. An outline of the steps: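 Cells at 10^5–10^6 CFU/mL exposed to 1×, 2×, 4× or 8× MIC at 35 °C. Samples taken at 0.5, 1, 2, 4, 8 and 24 h, serially diluted in PBS and plated on SDA. CFU counted after 24 h at 35 °C; biological replicates.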

The subject of experiment [15] is Candida albicans. Put plainly: Antifungal activity against drug resistant Candida albicans DF2672R after 24 hrs by two fold serial dilution method. In kind it is functional. An outline of the steps:
as §1

In experiment [16] the test system is Fusarium oxysporum. Put plainly: Antifungal activity against Fusarium oxysporum 64530 after 48 hrs by two fold serial dilution method. In kind it is functional. To be noted: Fusarium oxysporum, 64530, 48 h. An outline of the steps:
as §2

Experiment [17] has as its system Fusarium oxysporum. Description: Antifungal activity against Fusarium oxysporum MYA3461 after 48 hrs by two fold serial dilution method. Conditions: MYA3461, 48 h. In kind it is functional. An outline of the steps: as §2
Experiment [18] concerns Candida albicans. Description: Antifungal activity against Candida albicans ATCC90028 after 24 hrs by two fold serial dilution method. In kind it is functional. To be noted: ATCC90028, 24 h. An outline of the steps: as §1
Experiment [19] relates to Candida albicans. Description: Antifungal activity against drug resistant Candida albicans DF2672R infected C57BL6 mouse cornea at 5% administered topically for every 20 mins during the first hour and every 1 hr during the next 6 hrs by serial dilution method. It counts as functional. An outline of the steps:
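C57BL6 mice aged 7–8 weeks (19–23 g), immunosuppressed with cyclophosphamide 100 mg/kg ip at 4 days and 1 day before infection and on day 1 after. Left cornea scratched under xylazine/ketamine, then 20 μL of ~5×10^7 CFU/mL yeast in PBS applied. Treatment started 1 day later; PBS served as control; four mice per group. Corneal fungal load counted by serial dilution plating on SDA.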

For experiment [20], the system named is Staphylococcus aureus. Description: Antibacterial activity against methicillin resistant Staphylococcus aureus DM21455 by two fold serial dilution method. In kind it is functional. An outline of the steps:
(§3)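 Broth microdilution per CLSI guidelines with minor modifications, run in Mueller−Hinton broth; MIC is the lowest concentration giving no visible growth.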

In another experiment the test system is Bacillus cereus. Description: Antibacterial activity against Bacillus cereus ATCC11778 by two fold serial dilution method. In kind it is functional. An outline of the steps: (§4)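 Broth microdilution (CLSI, minor modifications) in Sabouraud dextrose, Mueller−Hinton or RPMI 1640 broth; two-fold serial dilutions of compound from stock to final 100 to 0.78 μg/mL. MIC taken as lowest concentration giving no visible growth.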

For another experiment, the system named is Klebsiella pneumoniae. Put plainly: Antibacterial activity against Klebsiella pneumoniae DM4299 by two fold serial dilution method. In kind it is functional. An outline of the steps: as §4
In experiment [21] the test system is Staphylococcus aureus. Description: Antibacterial activity against methicillin resistant Staphylococcus aureus DM9808R by two fold serial dilution method. It counts as functional. An outline of the steps: as §3
In the next experiment the test system is Pseudomonas aeruginosa. Description: Antibacterial activity against Pseudomonas aeruginosa DM23155 by two fold serial dilution method. It counts as functional. An outline of the steps: as §4
Experiment [22] concerns Staphylococcus aureus. Put plainly: Antibacterial activity against Staphylococcus aureus DM4001R by two fold serial dilution method. It counts as functional. An outline of the steps: as §4

Take `C[C@@H]1C/C=C/C=C/C=C/C=C/[C@H](O[C@@H]2O[C@H](C)[C@@H](O)[C@H](N)[C@@H]2O)C[C@@H]2O[C@](O)(C[C@@H](O)C[C@H]3O[C@@H]3/C=C/C(=O)O1)C[C@H](O)[C@H]2C(=O)O` [NATAMYCIN]: the minimum inhibitory concentration (MIC) (usually the lowest concentration that inhibits growth of the organism) is 6.25 mg/L (≈ 9.39 µM) with Candida albicans [1]; 6.25 mg/L (≈ 9.39 µM) in the experiment on Fusarium solani [2]; 6.25 mg/L (≈ 9.39 µM) in the experiment with Aspergillus fumigatus [4]; greater than 50 mg/L against Aspergillus flavus [5]; 6.25 mg/L (≈ 9.39 µM) with Aspergillus fumigatus [6]; 6.25 mg/L (≈ 9.39 µM) in the experiment with Candida albicans [7]. In addition, the MIC against Candida albicans [8] was 6.25 mg/L (≈ 9.39 µM); in the experiment on Candida albicans [9], 6.25 mg/L (≈ 9.39 µM); against Fusarium solani [10], 6.25 mg/L (≈ 9.39 µM); with Aspergillus brasiliensis it was 6.25 mg/L (≈ 9.39 µM); against Fusarium solani [11] it was 25 mg/L (≈ 37.6 µM); with Aspergillus flavus [12], greater than 50 mg/L. For the same compound, the MIC in the experiment with Fusarium solani [13] came out at 6.25 mg/L (≈ 9.39 µM); with Candida albicans [15], 6.25 mg/L (≈ 9.39 µM); against Fusarium oxysporum [16], 6.25 mg/L (≈ 9.39 µM); with Fusarium oxysporum [17], 3.13 mg/L (≈ 4.7 µM); in the experiment with Candida albicans [18], 6.25 mg/L (≈ 9.39 µM). Also, the Selectivity Index in [3] stood at 18.1. In the experiment on Candida albicans [14], this compound displayed an Activity of 99.9%. For the same compound, the result with Candida albicans [19] was Active.

With `CCCN(CCC)CC(O)COc1cc2oc3cc(OCC(O)CN(CCC)CCC)c(OC)c(CC=C(C)C)c3c(=O)c2c(O)c1CC=C(C)C` (stereo not drawn), the MIC against Candida albicans [1] is 6.25 mg/L (≈ 8.62 µM); against Staphylococcus aureus [20], 6.25 to 12.5 mg/L (≈ 8.62 to 17.2 µM); against Candida albicans [7] it was 3.13 mg/L (≈ 4.32 µM); with Bacillus cereus, 6.25 to 12.5 mg/L (≈ 8.62 to 17.2 µM); in the experiment with Candida albicans [8], 6.25 mg/L (≈ 8.62 µM); in the experiment with Candida albicans [9], 6.25 mg/L (≈ 8.62 µM). Further, the MIC with Klebsiella pneumoniae was greater than 50 mg/L; against Staphylococcus aureus [21] it was 6.25 to 12.5 mg/L (≈ 8.62 to 17.2 µM); in the experiment on Candida albicans [15] it was 3.13 mg/L (≈ 4.32 µM); in the experiment on Pseudomonas aeruginosa, greater than 50 mg/L; in the experiment on Staphylococcus aureus [22], 6.25 to 12.5 mg/L (≈ 8.62 to 17.2 µM); with Candida albicans [18], 6.25 mg/L (≈ 8.62 µM). In experiment [3], the Selectivity Index is greater than 128.
